Test results published in ChEMBL document CHEMBL2375308, “Synthesis and selected immunological properties of substituted quino[3,2-b]benzo[1,4]thiazines” (Eur J Med Chem, 2013).

Experiments:
PBMC [1] = assay: Inhibition of LPS-induced TNFalpha production in human PBMC at 5 ug/mL after overnight incubation relative to DMSO-treated control; assay type: functional
Method in brief: (§1)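 Single-donor venous blood diluted 10× in RPMI-1640, 1 mL aliquots, stimulated with LPS (E. coli O111:B4). Compounds added at […]; corresponding DMSO dilutions as controls. Overnight incubation, supernatants frozen at −20 °C, TNF-α measured by biological assay; percentage inhibition versus DMSO control.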

PBMC [2] = assay: Cytotoxicity against human PBMC cells at 50 ug/mL after 24 hrs by MTT assay relative to DMSO-treated control; assay type: cell-based
Method in brief: (§2)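 Ficoll-isolated PBMC ([…]) in supplemented RPMI-1640, 2 × 10⁵/well, cultured 24 h with the preparations at the indicated concentrations; compounds dissolved in DMSO (10 mg/mL stock) and diluted in medium.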

PBMC [3] = assay: Cytotoxicity against human PBMC cells at 10 ug/mL after 24 hrs by MTT assay relative to DMSO-treated control; assay type: cell-based; method in brief: as §2
PBMC [4] = assay: Inhibition of LPS-induced TNFalpha production in human PBMC at 25 ug/mL after overnight incubation relative to DMSO-treated control; assay type: functional; method in brief: as §1
PBMC [5] = assay: Antiproliferative activity against PHA-stimulated human PBMC at 10 ug/mL after 4 days by MTT assay relative to DMSO-treated control; assay type: functional
Method in brief: (§3)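 PBMC from one donor's heparinized blood, Ficoll gradient isolated, in RPMI-1640 with 10% FCS; 2 × 10⁵ cells/well. PHA added at […]; compounds from DMSO stock (10 mg/mL) diluted in medium; matching DMSO dilutions as control. Four-day culture, proliferation read by MTT colorimetry; percentage inhibition versus control.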

PBMC [6] = assay: Antiproliferative activity against PHA-stimulated human PBMC at 50 ug/mL after 4 days by MTT assay relative to DMSO-treated control; assay type: functional; method in brief: as §3

Structure (SMILES)	inhibition at 5 µg/mL (PBMC [1]) [%]	Activity (PBMC [2])	Activity (PBMC [3])	inhibition at 25 µg/mL (PBMC [4]) [%]	Activity (PBMC [5]) [%]	Activity (PBMC [6]) [%]
CCOC(=O)NCCCN1c2ccc(Cl)cc2Sc2cc3ccccc3nc21	10.3	Non-toxic	Non-toxic	31.7	45	60.4
Clc1ccc2c(c1)Sc1cc3ccccc3nc1N2CCN1CCCCC1	-70.5	83.8%	19.2%	56.7	96.3	98.2
CCOC(=O)NCCCCN1c2ccc(Cl)cc2Sc2cc3ccccc3nc21	13.2	Non-toxic	Non-toxic	8.41	-0.7	-12
CS(=O)(=O)NCCCN1c2ccccc2Sc2cc3ccccc3nc21	8.1	Non-toxic	Non-toxic	60.6	36.6	74.6
CSc1ccc2c(c1)Sc1cc3ccccc3nc1N2CCCCNS(C)(=O)=O	72.8	Non-toxic	Non-toxic	13.2	53.3	62.7
CC(=O)NCCCN1c2ccccc2Sc2cc3ccccc3nc21	-0.4	91.9%	Non-toxic	32.2	68.7	92.4
Brc1ccc2c(c1)Sc1cc3ccccc3nc1N2	16.2	Non-toxic	Non-toxic	10.1	-9.7	19
CSc1ccc2c(c1)Sc1cc3ccccc3nc1N2CCCCNC(C)=O	46.8	7.9%	Non-toxic	60.4	54.7	42
CSc1ccc2c(c1)Sc1cc3ccccc3nc1N2	22.5	Non-toxic	Non-toxic	19.2	0	2.9
CC(=O)NCCCCN1c2ccccc2Sc2cc3ccccc3nc21	0	Non-toxic	Non-toxic	20.2	72.7	94.3
Clc1ccc2c(c1)Sc1cc3ccccc3nc1N2	2	Non-toxic	Non-toxic	9.6	-0.3	5.7
Cc1ccc(S(=O)(=O)NCCCCN2c3ccccc3Sc3cc4ccccc4nc32)cc1	15.8	Non-toxic	Non-toxic	12.5	3.3	2.4
CS(=O)(=O)NCCCN1c2ccc(Cl)cc2Sc2cc3ccccc3nc21	1.2	Non-toxic	Non-toxic	30.5	73.4	74.4
CCOC(=O)NCCCCN1c2ccccc2Sc2cc3ccccc3nc21	0.2	Non-toxic	Non-toxic	12.3	73.9	83.7
CCOC(=O)NCCCN1c2ccc(SC)cc2Sc2cc3ccccc3nc21	74.9	Non-toxic	Non-toxic	70.1	45.4	38.8
c1ccc2c(c1)Nc1nc3ccccc3cc1S2	25.6	Non-toxic	Non-toxic	16.1	7.1	14.4
CSc1ccc2c(c1)Sc1cc3ccccc3nc1N2CCCCNS(=O)(=O)c1ccc(C)cc1	70.4	Non-toxic	Non-toxic	37.5	-5	-34.7
FC(F)(F)c1cccc2c1Sc1cc3ccccc3nc1N2	74.9	Non-toxic	5%	-2.6	2.3	13.6
CSc1ccc2c(c1)Sc1cc3ccccc3nc1N2CCCNC(C)=O	71.7	Non-toxic	Non-toxic	64.5	72.5	68.8
Fc1ccc2c(c1)Sc1cc3ccccc3nc1N2	–	–	50%	–	100	–
FC(F)(F)c1ccc2c(c1)Nc1nc3ccccc3cc1S2	72.3	21.5%	Non-toxic	48.8	21.7	0.3
CSc1ccc2c(c1)Sc1cc3ccccc3nc1N2CCCNC(=O)NCCCl	50.7	92.7%	Non-toxic	1	93	93.7
CSc1ccc2c(c1)Sc1cc3ccccc3nc1N2CCCNS(C)(=O)=O	73.7	Non-toxic	Non-toxic	47.5	57.3	65.4
O=C(NCCCl)NCCCCN1c2ccccc2Sc2cc3ccccc3nc21	-1.8	Non-toxic	7.9%	4.3	16.6	88.7
Brc1cccc2c1Sc1cc3ccccc3nc1N2	13.6	Non-toxic	Non-toxic	8.4	0.1	16.4
Cc1ccc2c(c1)Sc1cc3ccccc3nc1N2	54.1	15.4%	2.4%	66.6	-17.9	-6.2
FC(F)(F)c1ccc2c(c1)Sc1cc3ccccc3nc1N2	51.1	Non-toxic	Non-toxic	-5.6	24.9	61
CS(=O)(=O)NCCCCN1c2ccc(Cl)cc2Sc2cc3ccccc3nc21	-7.5	Non-toxic	Non-toxic	24.5	59.4	43.9
Brc1ccc2c(c1)Nc1nc3ccccc3cc1S2	11.2	Non-toxic	Non-toxic	-25	4.3	20.6
O=C(NCCCl)NCCCCN1c2ccc(Cl)cc2Sc2cc3ccccc3nc21	54.8	86.3%	19.2%	56	98.4	94.6
